Active and inactive are the calls of the source. The calls are words filed in the database; no cut-off is given here.
What was measured:
HeLa [1] = test: Cell cycle arrest in human HeLa cells assessed as reduction in S phase up to 60 nM after 24 hrs by propidium iodide staining-based flow cytometric analysis; format: functional
Procedure, shortened: (§1)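 HeLa cells (5 × 10⁵) treated for 24 h. Harvested, fixed in 70% ethanol chilled to 0 °C, then suspended in RNase with 0.1% Triton X-100. DNA stained with PI, analysed by flow cytometry as DNA-content histograms. Mean of three independent experiments.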

[2] = Inhibition of bovine brain tubulin polymerization preincubated for 15 mins followed by GTP addition measured for 20 mins by turbidometric analysis; set-up: species or system Bos taurus
HeLa [3] = test: Cell cycle arrest in human HeLa cells assessed as accumulation at G2/M phase at 15 to 30 nM after 24 hrs by propidium iodide staining-based flow cytometric analysis relative to control; format: functional; procedure, shortened: as §1
HUVEC = test: Cytotoxicity against HUVEC assessed as growth inhibition after 72 hrs by MTT assay; format: cell-based; settings: Homo sapiens
Procedure, shortened: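 HUVECs were detached with EDTA/trypsin at confluence, and only passages 1–6 were used. Cells were exposed to varying compound concentrations, and viability was read by MTT after 72 h. IC50 is the concentration reducing cell growth by 50%, as the mean of three independent experiments.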

PBL = test: Cytotoxicity against resting phase of human PBL assessed as growth inhibition after 72 hrs by MTT assay; format: cell-based
Procedure, shortened: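 Human PBL from healthy donors were isolated on a density gradient, washed, and held overnight in RPMI-1640 with 10% FBS. For proliferating cultures, nonadherent cells were resuspended at 5 × 10⁵ cells/mL with 2.5 μg/mL PHA; resting PBL received no PHA. Cells were exposed to varying compound concentrations, and viability was read by MTT after 72 h. IC50 is the concentration reducing growth by 50%, as the mean of three independent experiments.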

HeLa [4] = test: Cytotoxicity against human HeLa cells assessed as growth inhibition after 48 hrs by coulter counting analysis; format: functional, cell-based
[5] = Cytotoxicity against human CEM/0 cells assessed as growth inhibition after 48 hrs by coulter counting analysis; format: functional, cell-based; settings: CCRF-CEM
[6] = Cytotoxicity against mouse FM3A/0 cells assessed as growth inhibition after 48 hrs by coulter counting analysis; format: functional, cell-based; settings: FM3A/0, 48 h
[7] = Selectivity ratio of IC50 for HUVEC to IC50 for human CEM/0 cells; format: ADME, cell-based; settings: HUVEC and CEM/0 cells, read-out: Ratio IC50
[8] = Selectivity ratio of IC50 for HUVEC to IC50 for mouse FM3A/0 cells; format: ADME, cell-based; settings: HUVEC and FM3A/0 cells, read-out: Ratio IC50
[9] = Selectivity ratio of IC50 for HUVEC to IC50 for human Molt4/C8 cells; format: ADME, cell-based; settings: HUVEC and Molt4/C8 cells, read-out: Ratio IC50
[10] = Selectivity ratio of IC50 for HUVEC to IC50 for mouse L1210 cells; format: ADME, cell-based; settings: HUVEC and L1210 cells, read-out: Ratio IC50
MNNG-HOS = test: Antitumor activity against human MNNG-HOS cells xenografted in Balb/c-nu mouse assessed as tumor growth inhibition at 50 mg/kg, ip measured on day 18 relative to vehicle-treated control; format: functional; settings: HOS-TE85, ip, 432 h, route intraperitoneal, read-out: TGI
Procedure, shortened: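 MNNG/HOS osteosarcoma cells grown to exponential phase, suspended in FBS-free MEM (10⁷ cells/mL), 0.1 mL injected into back hypodermis of nude mice. At ~100 mm³, 12 mice randomised to three groups (vehicle, CA-4P in isotonic saline, test in 5% DMSO/olive oil). 50 mg/kg ip at 0.01 mL/g on days 0, 3, 6, 9. Tumour volume and body weight tracked; tumours excised and weighed day 18; […].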

HeLa [11] = test: Downregulation of Xiap protein expression in human HeLa cells at 10 to 100 nM after 24 to 48 hrs by Western blot analysis; format: functional, cell-based
Procedure, shortened: (§2)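 HeLa cultures treated 24 or 48 h, washed in cold PBS, lysed 30 min at 0 °C, clarified at 15000g. 20 μg protein run on 7.5−15% gradient SDS-PAGE and blotted to PVDF. Primary antibodies 2 h at room temperature, peroxidase secondary 60 min, ECL detection. Membranes stripped and reprobed for β-actin as loading control.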

HeLa [12] = test: Induction of apoptosis in human HeLa cells assessed as PARP cleavage at 10 nM after 24 hrs by Western blot analysis; format: functional, cell-based; procedure, shortened: as §2
HeLa [13] = test: Induction of apoptosis in human HeLa cells assessed as caspase-9 cleavage at 10 to 100 nM after 24 to 48 hrs by Western blot analysis; format: functional, cell-based; procedure, shortened: as §2
HeLa [14] = test: Induction of mitochondrial ROS generation in human HeLa cells at 15 to 250 nM by H2-DCFDA staining-based flow cytometric analysis; format: functional, cell-based; settings: TDE = time-dependent effect
Procedure, shortened: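 HeLa cells incubated 24 or 48 h with compound, stained with H₂-DCFDA, and intracellular ROS measured by flow cytometry. Mean of three independent experiments.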

HeLa [15] = test: Induction of mitochondrial membrane depolarization in human HeLa cells after 24 to 48 hrs by JC-1 staining-based fluorescence assay; format: functional, cell-based
Procedure, shortened: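 HeLa cells treated 24 or 48 h, then stained with JC-1. Cells with depolarised mitochondria quantified by flow cytometry. Mean of three independent experiments.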

HeLa [16] = test: Induction of apoptosis in human HeLa cells after 24 to 48 hrs by annexin-V-FITC/propidium iodide staining-based flow cytometric analysis; format: functional, cell-based
Procedure, shortened: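 HeLa cells treated 24 or 48 h, stained with annexin-V-FITC and PI, analysed by flow cytometry. Excitation 488 nm; emission 525 nm for FITC, 585 nm for PI. Gating separates live, early apoptotic, late apoptotic and necrotic cells. Mean of three independent experiments.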

HeLa [17] = test: Induction of DNA damage in human HeLa cells assessed as upregulation of gamma-H2A.X protein expression at 10 nM after 48 hrs by Western blot analysis; format: functional, cell-based; procedure, shortened: as §2
[18] = target: Cyclin-dependent kinase 1 (Homo sapiens) (UniProt P06493); test: Decrease of cdc2 protein phosphorylation at Tyr15 in human HeLa cells at 10 to 100 nM after 24 to 48 hrs by Western blot analysis; format: cell-based; procedure, shortened: as §2
Cyclin-dependent kinase 1 (Homo sapiens), sequence (P06493 whole entry, looked up): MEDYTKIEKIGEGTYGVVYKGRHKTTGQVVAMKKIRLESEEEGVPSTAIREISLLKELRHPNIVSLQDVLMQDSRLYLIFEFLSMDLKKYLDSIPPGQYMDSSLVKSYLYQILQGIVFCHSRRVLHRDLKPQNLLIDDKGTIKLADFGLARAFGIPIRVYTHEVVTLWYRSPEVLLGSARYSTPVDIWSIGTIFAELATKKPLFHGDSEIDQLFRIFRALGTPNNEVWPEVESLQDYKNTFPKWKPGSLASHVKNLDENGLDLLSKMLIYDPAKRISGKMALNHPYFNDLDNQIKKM

[19] = target: T1, M-phase inducer phosphatase 3 (Homo sapiens) (UniProt P30307); test: Increase of cdc25c phosphorylation at Ser216 in human HeLa cells at 10 to 100 nM after 48 hrs by Western blot analysis; format: cell-based; procedure, shortened: as §2
T1 sequence (whole entry): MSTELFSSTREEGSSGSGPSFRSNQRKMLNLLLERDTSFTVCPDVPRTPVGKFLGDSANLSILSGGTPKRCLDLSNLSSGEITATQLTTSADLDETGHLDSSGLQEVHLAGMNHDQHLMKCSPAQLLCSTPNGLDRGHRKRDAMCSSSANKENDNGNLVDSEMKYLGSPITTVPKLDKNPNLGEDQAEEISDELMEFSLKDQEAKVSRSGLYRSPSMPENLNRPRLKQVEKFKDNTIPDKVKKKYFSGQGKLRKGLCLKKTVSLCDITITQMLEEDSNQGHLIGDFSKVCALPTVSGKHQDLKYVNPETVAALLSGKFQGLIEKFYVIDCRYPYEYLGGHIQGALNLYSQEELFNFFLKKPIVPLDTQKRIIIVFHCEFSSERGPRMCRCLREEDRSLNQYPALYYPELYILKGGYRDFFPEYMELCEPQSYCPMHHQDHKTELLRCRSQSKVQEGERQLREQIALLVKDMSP

COc1cc(C(=O)c2cc3cc(N)cc(OC)c3s2)cc(OC)c1OC
Activity (HeLa [1]): Active | IC50 [2]: 0.52 µM | Activity (HeLa [3]): >80% | IC50 (HUVEC): 5.5 µM | IC50 (PBL): 24.7 µM | IC50 (HeLa [4]): 0.008 µM | IC50 [5]: 0.0041 µM | IC50 [6]: 0.012 µM | selectivity ratio [7]: 460 | selectivity ratio [8]: 460 | selectivity ratio [9]: 460 | selectivity ratio [10]: 460 | inhibition in vivo at 50 mg/kg (MNNG-HOS): 62% | Activity (HeLa [11]): Active | Activity (HeLa [12]): Active | Activity (HeLa [13]): Active | Activity (HeLa [14]): tde | Activity (HeLa [15]): Dose-dependent effect | Activity (HeLa [16]): Dose-dependent effect | Activity (HeLa [17]): Active | Activity [18]: Active | Activity [19]: inactive

Source: ChEMBL document CHEMBL3098049, “Concise synthesis and biological evaluation of 2-Aroyl-5-amino benzo[b]thiophene derivatives as a novel class of potent antimitotic agents” (J Med Chem, 2013)
